Screening data deposited in PubChem by several laboratories.
Shown are actives, neighbours in structure and some others; about 5.5% of the full set was active somewhere.
KCC2 mod: modulators of human KCC2 chloride dependent transport; actives 2.2% (n = 190,000); Q9H2X9; KCC2 cells, thallium flux FluoZin-2 fluorescence; B-score of Tl+ flux slope (higher = more flux/activation; lower = inhibition) at 10 µM; AID 1456;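 active = thallium flux slope and its plate-corrected score both differing from the plate sample mean at a set confidence after two filtering rounds, in either direction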;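 also: slope of fluorescence scaled to starting intensity during 10 to 20 s after thallium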
Target sequence (Q9H2X9 whole entry, looked up): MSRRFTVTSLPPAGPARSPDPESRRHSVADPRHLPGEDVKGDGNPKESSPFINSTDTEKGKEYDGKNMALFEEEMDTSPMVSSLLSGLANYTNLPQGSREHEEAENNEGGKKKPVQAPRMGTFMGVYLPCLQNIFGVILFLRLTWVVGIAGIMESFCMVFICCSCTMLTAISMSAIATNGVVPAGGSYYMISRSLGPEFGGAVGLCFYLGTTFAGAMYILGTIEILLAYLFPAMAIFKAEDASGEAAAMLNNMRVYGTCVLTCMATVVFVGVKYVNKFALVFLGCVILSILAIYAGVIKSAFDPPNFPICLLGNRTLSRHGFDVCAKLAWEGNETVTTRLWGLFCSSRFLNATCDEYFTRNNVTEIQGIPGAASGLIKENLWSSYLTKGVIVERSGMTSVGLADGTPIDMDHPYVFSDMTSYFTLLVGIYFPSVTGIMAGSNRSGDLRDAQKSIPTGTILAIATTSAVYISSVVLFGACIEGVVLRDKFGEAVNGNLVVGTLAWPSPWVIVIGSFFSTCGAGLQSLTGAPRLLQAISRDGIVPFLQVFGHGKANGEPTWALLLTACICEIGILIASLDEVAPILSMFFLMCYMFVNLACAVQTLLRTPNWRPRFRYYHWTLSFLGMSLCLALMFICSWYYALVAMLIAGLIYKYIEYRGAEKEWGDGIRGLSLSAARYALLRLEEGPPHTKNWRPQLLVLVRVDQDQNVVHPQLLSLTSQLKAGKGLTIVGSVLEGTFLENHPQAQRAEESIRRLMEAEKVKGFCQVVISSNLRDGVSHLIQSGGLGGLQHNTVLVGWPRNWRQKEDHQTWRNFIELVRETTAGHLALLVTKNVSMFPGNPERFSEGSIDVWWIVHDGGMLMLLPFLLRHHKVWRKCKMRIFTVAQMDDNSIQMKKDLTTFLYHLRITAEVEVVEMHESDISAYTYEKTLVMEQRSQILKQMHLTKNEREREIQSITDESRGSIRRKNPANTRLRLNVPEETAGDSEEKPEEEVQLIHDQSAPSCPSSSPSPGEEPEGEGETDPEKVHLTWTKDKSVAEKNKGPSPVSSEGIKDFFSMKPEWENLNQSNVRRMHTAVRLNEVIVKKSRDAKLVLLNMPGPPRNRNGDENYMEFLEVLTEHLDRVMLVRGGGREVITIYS
STAT3 activator: activators of IL-6 induced STAT3 signaling | U3A cells, IL-6 STAT3-luciferase reporter, luminescence; 100% = signal with IL-6 EC80 alone | actives 0.91% (n = 190,000) | activation (% of control), % at 5.6 µM | AID 871;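 active = activation above the screen-wide mean of compound activation plus 3 SD, cut at about 130% in these data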
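Assay system – human STAT1-deficient U3A cells with stable STAT3-luciferase reporter · Also added – IL-6 (33 ng/mL) · Schedule – compound 1 h, then IL-6 6 h at 37 °C · Technique – reporter luminescence signal · Evaluation – % activation versus median of IL-6-stimulated wells · Benchmarks – IL-6-only wells as 100% reference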
STAT1 activator: activators of IFN-gamma induced STAT1 signaling. NIH 3T3 STAT1-luciferase reporter, luminescence; 100% = IFN-gamma alone, no compound. activation (% of control), % at 5.5 µM. actives 2.6% (n = 200,000). AID 932;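 active = activation above the screen-wide mean activation plus 3 SD, cut at about 130% in these data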
STAT1 inh: inhibitors of IFN-gamma induced STAT1 signaling | NIH 3T3 STAT1-luciferase reporter, luminescence | inhibition, % at 5.5 µM | actives 0.35% (n = 200,000) | AID 920;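 active = inhibition above a set limit, the mean inhibition across all tested compounds plus 3 SD, cut at about 34% in these data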
HSV replic up: HSV replication enhancement; maximum fold increase; actives 0.005% (n = 220,000); HSV replication augmentation in cells, fold increase; in the data active = maximum fold increase above about 1.5; inconclusive = no clear call, values can overlap the other calls; tested in PC3 cells
STAT3 blocker: STAT3 signaling inhibition; U3A cells, IL-6 STAT3-luciferase reporter, luminescence; host cell line lacks STAT1; inhibition, % at 5.5 µM; actives 0.89% (n = 190,000);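 active = inhibition above the mean inhibition across all screened compounds plus 3 SD, cut at about 44% in these data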
KCC2 sec1: KCC2 (human) modulation, secondary assay; normalised thallium flux (F/F0 slope) at 10 µM; shares compounds with KCC2 mod; HEK293-KCC2, thallium flux, FluoZin2 fluorescence; hits give high values; actives 15% (n = 3,700);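 active = thallium flux slope above the same plate's solvent-only control mean plus 3 SD; inconclusive = the two replicate wells disagree; inactive = no significant difference from solvent-only control wells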
KCC2 bumet counter: bumetanide-insensitive thallium flux in KCC2 cells with ouabain, counter-screen; shares compounds with KCC2 mod; HEK293-KCC2 + bumetanide/ouabain, thallium flux FluoZin2; hits give high values; normalized thallium flux at 10 µM; actives 49% (n = 3,700); AID 1714;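 active = thallium entry rate above the same plate's blocked-transporter control wells by more than 3 SD; inconclusive = the two repeat wells disagree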;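 also: raw slope of fluorescence over initial fluorescence between 10 and 20 s after thallium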
KCC2 secondary2: KCC2 (human) modulation, second secondary assay. shares compounds with KCC2 mod. normalized thallium flux at 10 µM. HEK293-KCC2, thallium flux FluoZin2 fluorescence; actives lie on both sides; F/F0 rise rate, 10–20 s post-thallium. actives 23% (n = 3,700);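 active = thallium flux slope more than 3 SD above or below the plate's solvent-only control mean, mostly below; inconclusive = the two repeat wells disagreed; inactive = no significant shift from solvent-only controls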
HEK counter1: parental HEK flux effect, counter-screen | shares compounds with KCC2 mod | HEK293 parental cells, thallium flux FluoZin2, ouabain; baseline-ratio fluorescence slope, 10–20 s after thallium | thallium flux rate (normalised fluorescence) at 10 µM | actives 46% (n = 3,700) | AID 1716;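 active = thallium flux rate significantly above the same plate's solvent-only control wells, beyond their mean plus 3 SD; inconclusive = the two replicate wells gave conflicting results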
KCC2 ouabain: confirmation of human KCC2 modulators with ouabain; shares compounds with KCC2 mod; HEK293-KCC2, thallium flux FluoZin2 fluorescence; bidirectional: low = inhibitor, high = activator; raw Tl+ flux slope (below DMSO = inhibition, above = activation) at 10 µM; actives 48% (n = 3,700); AID 1717;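 active = thallium flux slope beyond 3 SD from same-plate DMSO control mean in most replicates, usually higher, sometimes lower; inconclusive = repeat tests gave conflicting results; inactive = no significant difference from controls in most replicates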;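 also: slope of initial-normalized fluorescence between seconds 10 and 20 after thallium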
HEK counter2: parental HEK flux effect, counter-screen 2 | thallium flux slope at 10 µM | shares compounds with KCC2 mod | AID 1718 | actives 33% (n = 3,700) | HEK293 parental, thallium flux FluoZin-2 fluorescence slope;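 active = thallium flux slope above the same plate's solvent-control mean plus 3 SD in both duplicate wells; inconclusive = duplicate wells that disagreed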;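 also: run without ouabain in cells lacking the KCC2 cotransporter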
Numbers stand for hits; – = inactive; ? = inconclusive; · = no result shown.

SMILES	KCC2 mod	STAT3 activator	STAT1 activator	STAT1 inh	HSV replic up	STAT3 blocker	KCC2 sec1	KCC2 bumet counter	KCC2 secondary2	HEK counter1	KCC2 ouabain	HEK counter2
CCCn1c(SCN2C(=O)c3ccccc3C2=O)nc2cc(Cl)ccc2c1=O	106	–	–	–	–	–	0.038	0.17	0.053	0.092	0.084	0.046
COc1cc(OC)cc(C(=O)N[C@H](C(=O)Nc2nc(-c3ccc(OC)c(OC)c3)cs2)C(C)C)c1	–	·	·	·	–	·	·	·	·	·	·	·
Cn1c(NC(=S)Nc2ccccc2)nc2ccccc21	7.44	–	141.5	–	–	–	?	0.0638	–	0.0229	0.0426	0.0142
CC(C)CC(=O)Nc1ccc2c3c(cccc13)CC2	–	–	–	–	–	–	·	·	·	·	·	·
O=c1c2ccccc2nc(-c2ccc([N+](=O)[O-])cc2)n1O	9	–	–	–	–	–	?	0.02	–	0.016	0.028	?
CCC(C)(C(=O)NC1CCCCC1)N(C(=O)Cc1cccs1)c1ccccc1 (centres undefined)	–	–	–	–	–	–	·	·	·	·	·	·
COc1ccc([N+](=O)[O-])cc1NCc1ccccc1	-3.8	–	143.4	–	–	–	–	–	–	0.00532	0.0143	–
CCn1c2ccc(C)cc2c2nnc(NN)nc21	-6.9	–	–	–	–	–	–	?	–	–	–	–
Cc1ccc(N/C(N)=N/c2nc(CSc3ccc(C)cc3)cc(=O)[nH]2)cc1	–	–	–	–	·	–	·	·	·	·	·	·
O=C(COC(=O)c1cc(S(=O)(=O)N2CCCC2)ccc1O)Nc1ccc(S(=O)(=O)N2CCOCC2)cc1	–	·	·	·	–	·	·	·	·	·	·	·
Cc1cc(C)nc(NC(=O)c2ccc(COc3ccccc3Cl)cc2)c1	–	–	–	–	–	–	·	·	·	·	·	·
COc1ccc(O)c(C(=O)CC(=O)c2ccccc2C)c1	29	–	145	–	–	–	–	0.025	?	0.018	0.031	0.022
O=c1c2ccccc2[nH]c(=S)n1Cc1ccc2c(c1)OCO2	9.98	–	–	–	–	–	?	0.0125	–	0.00983	–	0.0129
O=C(Cc1ccccc1)Nc1nc2ccccc2s1	–	–	–	–	–	–	·	·	·	·	·	·
OC1CCN(c2c3c(nc4cc(-c5ccc(F)cc5)nn24)CCC3)CC1	–	–	–	–	–	–	·	·	·	·	·	·
COc1ccc(CN(C(=O)c2ccc(-c3ccccc3)[nH]2)C(C(=O)NCC2CCCO2)c2ccc(C)o2)cc1 (centres undefined)	·	–	–	–	·	–	–	–	0.025	–	?	–
CC(C)(C)c1cc(C(=O)NNC(=O)c2ccc(C(F)(F)F)cc2)no1	64.3	·	·	·	–	·	0.0283	0.0828	?	0.0406	0.0452	0.0215
CCOc1ccc(NC(=O)CSc2nnc(CNC(=O)c3ccco3)o2)cc1	–	–	–	–	–	–	·	·	·	·	·	·
Cc1nc(SCc2cccc(F)c2)c2oc3ccccc3c2n1	–	·	·	·	–	·	·	·	·	·	·	·
CCCCCCn1c(-c2cccs2)n[nH]c1=S	45.6	–	–	–	–	–	–	0.0837	0.0678	0.0627	0.0673	0.0566
COc1ccc(C(=O)NNC(=S)NC(=O)c2cc(-c3ccccc3)nc3ccccc23)cc1	6.6	–	–	–	·	–	–	0.017	–	0.022	0.026	0.015
CCC1=C[C@H]2CN(C1)Cc1c([nH]c3ccccc13)[C@@](C(=O)OC)(c1cc3c(cc1OC)N(C)[C@H]1[C@@](O)(C(=O)OC)[C@H](OC(C)=O)[C@]4(CC)C=CCN5CC[C@]31[C@@H]54)C2	·	·	·	·	–	·	·	·	·	·	·	·
COc1ccc(C(=O)CC(=O)c2ccccc2O)cc1OC	7.1	–	–	–	–	–	–	0.011	–	0.013	–	–
COC(=O)C1=C2SCC(=O)N2C(N)=C(C#N)C1	–	·	·	·	–	·	·	·	·	·	·	·
S=c1[nH]nc(-c2n[nH]c3c2CCC3)n1/N=C/C=C/c1ccccc1	–	·	·	·	–	·	·	·	·	·	·	·
SMILES	KCC2 mod	STAT3 activator	STAT1 activator	STAT1 inh	HSV replic up	STAT3 blocker	KCC2 sec1	KCC2 bumet counter	KCC2 secondary2	HEK counter1	KCC2 ouabain	HEK counter2
COC(=O)c1cc2c(ccn2-c2ccc(F)cc2)n1CC(=O)N1CCN(C(=O)c2ccco2)CC1	-6.69	–	–	–	–	–	?	?	0.0279	0.00953	?	–
Cc1cc(C)nc(Sc2nc(C)nc3c2oc2ccccc23)n1	·	–	–	–	–	–	–	–	–	–	–	–
COc1ccc(C(OCC2CO2)c2ccc(OC)cc2)cc1 (centres undefined)	·	–	–	–	–	–	·	·	·	·	·	·
O=C(Nc1cccc2cccnc12)C1CCCC1	–	–	–	–	–	–	·	·	·	·	·	·
COc1ccc(C2=NC(CO)(CO)CO2)cc1	–	–	–	–	–	–	·	·	·	·	·	·
CCC(C)C(=O)Nc1nnc(SCC(=O)NC(C)(C)C)s1 (centres undefined)	–	–	–	–	–	–	·	·	·	·	·	·
COc1ccc(N2CCN(C(=O)c3ccc4nc(N5CCCCC5)sc4c3)CC2)cc1	–	–	–	–	–	–	·	·	·	·	·	·
O=C(CSc1nnc(SCc2cccc3ccccc23)s1)c1ccc2c(c1)OCO2	·	–	–	–	·	–	?	0.028	0.04	0.034	0.032	0.035
COc1cc(C(=O)NCCc2cn3ccc(C)cc3n2)cc(OC)c1OC	-3.41	–	–	–	–	–	?	?	–	–	–	–
COc1ccc(N2CCN(C(=O)CSc3nc4[nH]ncc4c(=O)n3-c3cccc4ccccc34)CC2)cc1	-4.4	–	–	–	–	–	–	0.0064	0.026	–	0.015	–
O=C(c1cc([N+](=O)[O-])ccc1N1CCOCC1)N1CCCC1	–	–	–	–	–	–	·	·	·	·	·	·
COc1ccccc1OCC(=O)NCC1CCCCC1	·	–	–	–	–	–	·	·	·	·	·	·
